Experimental data from ChEMBL document CHEMBL5303300, “EUbOPEN Chemogenomics Library - Multiplex” (2023).
“And” between values parts separate entries of the source, which are not always exact repeats. Equal entries are not always repeated. *1 amine or outer side, *2 acyl side, *3 side chain or, on linkers, in order; H or OH if unused. Where a SMILES comes first, the peptide text is derived from it. Bridges are numbered along the chain shown (N, C = ends). Roman numbers before positions name the chains, in order. [ ]: non-standard residue; d: D form. Hexamethylenediamine = C(CCCN[*:2])CCN[*:1]; Dip = N[C@H](C(=O)O)C(c1ccccc1)c1ccccc1; Chg = N[C@H](C(=O)O)C1CCCCC1; NMeA = CN[C@@H](C)C(=O)O

Test system: Fibroblast
Assay: Multiplex assay against human fibroblast
Format: toxicity, cell-based
Settings: number of replicates 2
Outline: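 Imaging took place on a CQ1 microscope at 37°C and 5% CO2 once compound had been added to live cells stained at seeding with Hoechst33342, BioTracker Green Microtubule Cytoskeleton Dye, MitoTracker Red and Annexin V Alexa Fluor 680. CellPathfinder machine-learning gating classed cells as Hoechst high-intensity objects or normal cells, classed normal cells as having healthy, pyknosed or fragmented nuclei, and classed pyknosed cells as mitotic or apoptotic. Tubulin, mitochondrial-mass and membrane-permeability phenotypes are per cents of the healthy-nucleus cells.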

[1] = 12 h, 1 µM, compound concentration 1 uM
[2] = 12 h, 10 µM, compound concentration 10 uM
[3] = 24 h, 1 µM, compound concentration 1 uM
[4] = 24 h, 10 µM, compound concentration 10 uM
[5] = 48 h, 1 µM, compound concentration 1 uM
[6] = 48 h, 10 µM, compound concentration 10 uM

## CN[C@@H](C)C(=O)N[C@H](C(=O)N1CCC[C@H]1C(=O)N[C@H](C(=O)NCCCCCCNC(=O)[C@@H](NC(=O)[C@@H]1CCCN1C(=O)[C@@H](NC(=O)[C@H](C)NC)C1CCCCC1)C(c1ccccc1)c1ccccc1)C(c1ccccc1)c1ccccc1)C1CCCCC1 (I: H-[NMeA][Chg]P[Dip] / II: H-[NMeA][Chg]P[Dip]; linker I:C-II:C via Hexamethylenediamine)
[1]
  Population Apoptotic (%): 29% and 33%
  Population Fragmented Nuclei (%): 14% and 9%
  Population Healthy Nuclei (%): 64% and 70%
  Population Hoechst High Intensity Objects (%): 0%
  Population Membrane Permeable-Phenotype (%): 5% and 3%
  Population Mitochondria Different-Phenotype (%): 0% and 3%
  Population Mitotic Cells (%): 70% and 66%
  Population Normal (%): 100%
  Population Pyknosed Nuclei (%): 21% and 20%
  Population Tubulin-Different-Phenotype (%): 18% and 9%
  Total Cell Count: 205 and 174
[2]
  Population Apoptotic (%): 43% and 60%
  Population Fragmented Nuclei (%): 15% and 11%
  Population Healthy Nuclei (%): 55%
  Population Hoechst High Intensity Objects (%): 0%
  Population Membrane Permeable-Phenotype (%): 4% and 3%
  Population Mitochondria Different-Phenotype (%): 6% and 15%
  Population Mitotic Cells (%): 56% and 39%
  Population Normal (%): 100% and 99%
  Population Pyknosed Nuclei (%): 29% and 33%
  Population Tubulin-Different-Phenotype (%): 59% and 55%
  Total Cell Count: 210 and 251
[3]
  Population Apoptotic (%): 43% and 45%
  Population Fragmented Nuclei (%): 9% and 10%
  Population Healthy Nuclei (%): 68% and 66%
  Population Hoechst High Intensity Objects (%): 0%
  Population Membrane Permeable-Phenotype (%): 5% and 4%
  Population Mitochondria Different-Phenotype (%): 4% and 2%
  Population Mitotic Cells (%): 56% and 55%
  Population Normal (%): 100% and 99%
  Population Pyknosed Nuclei (%): 21% and 22%
  Population Tubulin-Different-Phenotype (%): 24% and 16%
  Total Cell Count: 203 and 176
[4]
  Population Apoptotic (%): 72% and 60%
  Population Fragmented Nuclei (%): 22% and 20%
  Population Healthy Nuclei (%): 48% and 60%
  Population Hoechst High Intensity Objects (%): 0%
  Population Membrane Permeable-Phenotype (%): 9% and 11%
  Population Mitochondria Different-Phenotype (%): 36% and 23%
  Population Mitotic Cells (%): 27% and 39%
  Population Normal (%): 100%
  Population Pyknosed Nuclei (%): 29% and 19%
  Population Tubulin-Different-Phenotype (%): 63% and 71%
  Total Cell Count: 249 and 210
[5]
  Population Apoptotic (%): 52% and 53%
  Population Fragmented Nuclei (%): 16% and 12%
  Population Healthy Nuclei (%): 65% and 73%
  Population Hoechst High Intensity Objects (%): 0%
  Population Membrane Permeable-Phenotype (%): 3% and 5%
  Population Mitochondria Different-Phenotype (%): 3% and 2%
  Population Mitotic Cells (%): 47% and 46%
  Population Normal (%): 100%
  Population Pyknosed Nuclei (%): 17% and 14%
  Population Tubulin-Different-Phenotype (%): 23% and 13%
  Total Cell Count: 206 and 194
[6]
  Population Apoptotic (%): 83% and 76%
  Population Fragmented Nuclei (%): 35% and 30%
  Population Healthy Nuclei (%): 57%
  Population Hoechst High Intensity Objects (%): 0%
  Population Membrane Permeable-Phenotype (%): 8% and 3%
  Population Mitochondria Different-Phenotype (%): 12% and 20%
  Population Mitotic Cells (%): 16% and 23%
  Population Normal (%): 100% and 99%
  Population Pyknosed Nuclei (%): 6% and 12%
  Population Tubulin-Different-Phenotype (%): 79% and 67%
  Total Cell Count: 258 and 314

## COc1ccncc1C(=O)NC(=O)Nc1ccc(-c2ccccc2)c(C(F)(F)F)c1
[1]
  Population Apoptotic (%): 43% and 32%
  Population Fragmented Nuclei (%): 7% and 12%
  Population Healthy Nuclei (%): 73% and 71%
  Population Hoechst High Intensity Objects (%): 0%
  Population Membrane Permeable-Phenotype (%): 5% and 3%
  Population Mitochondria Different-Phenotype (%): 1% and 2%
  Population Mitotic Cells (%): 56% and 67%
  Population Normal (%): 99% and 100%
  Population Pyknosed Nuclei (%): 19% and 15%
  Population Tubulin-Different-Phenotype (%): 6% and 5%
  Total Cell Count: 158 and 217
[2]
  Population Apoptotic (%): 38% and 50%
  Population Fragmented Nuclei (%): 8% and 16%
  Population Healthy Nuclei (%): 69%
  Population Hoechst High Intensity Objects (%): 0%
  Population Membrane Permeable-Phenotype (%): 9% and 5%
  Population Mitochondria Different-Phenotype (%): 2%
  Population Mitotic Cells (%): 61% and 50%
  Population Normal (%): 100%
  Population Pyknosed Nuclei (%): 22% and 13%
  Population Tubulin-Different-Phenotype (%): 22% and 16%
  Total Cell Count: 213 and 202
[3]
  Population Apoptotic (%): 59% and 44%
  Population Fragmented Nuclei (%): 19% and 15%
  Population Healthy Nuclei (%): 61% and 68%
  Population Hoechst High Intensity Objects (%): 0%
  Population Membrane Permeable-Phenotype (%): 4% and 6%
  Population Mitochondria Different-Phenotype (%): 1% and 2%
  Population Mitotic Cells (%): 40% and 55%
  Population Normal (%): 100%
  Population Pyknosed Nuclei (%): 19% and 16%
  Population Tubulin-Different-Phenotype (%): 12% and 10%
  Total Cell Count: 189 and 219
[4]
  Population Apoptotic (%): 46% and 65%
  Population Fragmented Nuclei (%): 10% and 18%
  Population Healthy Nuclei (%): 66% and 70%
  Population Hoechst High Intensity Objects (%): 0%
  Population Membrane Permeable-Phenotype (%): 6% and 4%
  Population Mitochondria Different-Phenotype (%): 0% and 2%
  Population Mitotic Cells (%): 53% and 34%
  Population Normal (%): 100%
  Population Pyknosed Nuclei (%): 22% and 11%
  Population Tubulin-Different-Phenotype (%): 19% and 12%
  Total Cell Count: 215 and 203
[5]
  Population Apoptotic (%): 75% and 63%
  Population Fragmented Nuclei (%): 13% and 16%
  Population Healthy Nuclei (%): 69% and 74%
  Population Hoechst High Intensity Objects (%): 0%
  Population Membrane Permeable-Phenotype (%): 4% and 7%
  Population Mitochondria Different-Phenotype (%): 0%
  Population Mitotic Cells (%): 25% and 36%
  Population Normal (%): 100% and 99%
  Population Pyknosed Nuclei (%): 16% and 9%
  Population Tubulin-Different-Phenotype (%): 4% and 6%
  Total Cell Count: 173 and 239
[6]
  Population Apoptotic (%): 66%
  Population Fragmented Nuclei (%): 9% and 16%
  Population Healthy Nuclei (%): 79% and 77%
  Population Hoechst High Intensity Objects (%): 0%
  Population Membrane Permeable-Phenotype (%): 9% and 1%
  Population Mitochondria Different-Phenotype (%): 0% and 1%
  Population Mitotic Cells (%): 33%
  Population Normal (%): 100%
  Population Pyknosed Nuclei (%): 10% and 6%
  Population Tubulin-Different-Phenotype (%): 11% and 4%
  Total Cell Count: 221 and 197

## CS(=O)(=O)c1ccc(C(=O)Nc2cc(F)c(F)c(COc3cc(F)c(Br)cc3CN3CC[C@H](O)C3)c2)c(Cl)c1.O=CO
[1]
  Population Apoptotic (%): 25% and 38%
  Population Healthy Nuclei (%): 55%
  Population Hoechst High Intensity Objects (%): 0%
  Population Mitotic Cells (%): 75% and 61%
  Population Normal (%): 100%
  Total Cell Count: 220 and 267
[2]
  Population Apoptotic (%): 80% and 55%
  Population Healthy Nuclei (%): 29%
  Population Hoechst High Intensity Objects (%): 0%
  Population Mitotic Cells (%): 20% and 44%
  Population Normal (%): 100% and 99%
  Total Cell Count: 162 and 357
[3]
  Population Apoptotic (%): 54% and 55%
  Population Healthy Nuclei (%): 64% and 54%
  Population Hoechst High Intensity Objects (%): 0%
  Population Mitotic Cells (%): 45% and 44%
  Population Normal (%): 99%
  Total Cell Count: 246 and 309
[4]
  Population Apoptotic (%): 94% and 79%
  Population Healthy Nuclei (%): 35% and 27%
  Population Hoechst High Intensity Objects (%): 0%
  Population Mitotic Cells (%): 5%
  Population Normal (%): 100% and 99%
  Total Cell Count: 154 and 339
[5]
  Population Apoptotic (%): 73% and 71%
  Population Healthy Nuclei (%): 61% and 60%
  Population Hoechst High Intensity Objects (%): 0%
  Population Mitotic Cells (%): 26%
  Population Normal (%): 99%
  Total Cell Count: 294 and 351
[6]
  Population Apoptotic (%): 93% and 91%
  Population Healthy Nuclei (%): 25% and 19%
  Population Hoechst High Intensity Objects (%): 0%
  Population Mitotic Cells (%): 6% and 8%
  Population Normal (%): 99%
  Total Cell Count: 147 and 311
